Only some compounds are listed: those with a hit (about 4.3% of all), similar ones and a draw of the others.
FLuc inh counter = Photinus pyralis luciferase inhibition counter-screen. P08659. ATPLite firefly luciferase biochemical luminescence, 10 min. inhibition, % at 10 µM. 1.5% of 200,000 active;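 active = inhibition above about 50% when tested at 10 µM, limit read from the data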
Target sequence (P08659 whole entry, looked up): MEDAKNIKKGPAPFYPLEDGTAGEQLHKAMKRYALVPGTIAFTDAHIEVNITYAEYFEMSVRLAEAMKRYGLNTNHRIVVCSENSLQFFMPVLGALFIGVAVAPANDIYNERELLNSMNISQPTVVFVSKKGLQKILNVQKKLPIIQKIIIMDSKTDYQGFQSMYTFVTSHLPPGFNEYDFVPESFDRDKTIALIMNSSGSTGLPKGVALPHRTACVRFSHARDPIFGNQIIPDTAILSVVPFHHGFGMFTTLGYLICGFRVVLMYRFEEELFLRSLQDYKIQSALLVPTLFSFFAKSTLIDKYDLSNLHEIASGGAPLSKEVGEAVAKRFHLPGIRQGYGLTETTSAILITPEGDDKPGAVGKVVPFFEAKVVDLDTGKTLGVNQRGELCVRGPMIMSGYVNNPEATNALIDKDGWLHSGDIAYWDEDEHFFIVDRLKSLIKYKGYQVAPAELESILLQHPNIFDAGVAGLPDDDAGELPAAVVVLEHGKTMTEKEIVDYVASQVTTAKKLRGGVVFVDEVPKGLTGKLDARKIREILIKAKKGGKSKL
SDO1 yeast rescue = compounds rescuing growth of sdo1-depleted yeast, bone marrow failure model; z-score at 10 µM; S. cerevisiae sdo1-depleted JHY4D growth rescue, OD600 30 h; active compounds read high; pdr5 snq2 efflux-pump mutant strain; AID 817; 0.21% of 140,000 active;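 active = z-score above 3 at both the 24 hr and the 30 hr optical density reads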;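 note: z-score against mean and SD of all compound wells on the same plate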
STAT1 act = increases IFN-gamma driven STAT1 reporter signal. 2.6% of 200,000 active. NIH 3T3 STAT1-luciferase reporter, luminescence; 100% = IFN-gamma alone, no compound. activation (% of control), % at 5.5 µM. AID 932;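 active = activation above the screen-wide mean activation plus 3 SD, cut at about 130% in these data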;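 note: raw ratio to IFN-gamma control signal so 100% means no change and 0% no light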
NF-kB expr up = raises NF-kB expression in human neuronal cells. fold change at 12.5 µM. AID 1239. 1.6% of 190,000 active. NF-kB reporter expression; active compounds read high; in the data active = fold change above about 3.3
FLuc act counter = firefly luciferase counter-screen for stimulation assays; ATPlite luciferase biochemical, luminescence, 10 min; 0 = ATP-free wells, 1 = DMSO control; 200,000 tested, under 10 active; AID 1027; activation factor at 10 µM; P08659;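 active = luciferase activation factor, scaled between plate controls, of at least 2 with compound at 10 µM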
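System: Luciferase/luciferin detection reagent, cell-free biochemical luciferase assay | Medium: PBS buffer for ATP | Dosing: Test compounds dosed from 2 mM stocks in 100% DMSO | Timing: 10 min at ambient temperature | Signal: Luminescence measurement of luciferase light output | Evaluation: Luciferase activation, seen as luminescence increase over controls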
APP 5'UTR act = APP 5'UTR luciferase reporter activation | 1% of 190,000 active | SH-SY5Y APP 5'UTR luciferase reporter, luminescence; zero percent = DMSO vehicle wells | AID 1276 | activation, % at 2 µM;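 active = activation above a set limit, based on mean plus 3 SD of controls, cut at about 140% in these data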
Numbers without * were called inactive; . = no result shown; [ ] = dose if it differs, or a comment.

SMILES	FLuc inh counter	SDO1 yeast rescue	STAT1 act	NF-kB expr up	FLuc act counter	APP 5'UTR act
O=C(Nc1cccc(-c2cnc3ccccc3n2)c1)c1ccco1	6	0.91	126	0.64	0.9	.
Cc1nc2cc(NC(=O)NCc3ccc4c(c3)OCO4)ccc2o1	-1	0.7	91	0.85	1	0
O=C(Nc1ccc(Cl)cc1)N1CCC(c2ccccc2)C1 (configuration not stated)	64*	.	146*	6.2*	0.4	169*
OCC[n+]1ccc(/C=C/c2c[nH]c3ccccc23)cc1	-3	0.85	89	0.79	1	-16
Cc1cccc(-n2c(CCn3nc(C)c([N+](=O)[O-])c3C)n[nH]c2=S)c1	-8	0.82	103	0.85	1.1	-10
COc1ccc(-c2nn(C)c(=O)c3ccccc23)cc1NC(=O)Cn1nc(-c2ccccc2)c2ccccc2c1=O	-5	0.67	82	0.82	1	0
Clc1ccc(-c2nnc3n2CCCCC3)cc1	-4	1.4	103	1	1	10
O=c1[nH]c2ccccc2nc1/C=C/c1ccc(O)cc1	54*	.	138*	1	0.5	81
COc1cccc(CN(C)CC(=O)NC(=O)NCc2ccco2)c1	-6	0.79	105	0.85	1.1	-16
CCOC(=O)c1ccc(N=c2scc(C)n2CC)cc1	14	.	124	4.3*	0.9	90
CCOC(=O)c1sc2ccccc2c1OC(=O)c1ccc(C)cc1	-5	-0.56	103	0.62	1.1	4
CCOc1ccc(C(=O)Nc2cccc(NC(=O)c3cccs3)c2)cc1[N+](=O)[O-]	-5	-0.12	90	0.53	1.1	-10
Clc1cccc(-c2nc(NCCCN3CCOCC3)c3ccccc3n2)c1	-2	.	100	.	1	-11
C/C(CC(=O)Nc1ccc(N(C)C)cc1)=N\NC(=O)c1ccccn1	-3	1.5	140*	1.2	1	115
COc1ccc(CCNC(=O)Nc2ccccc2[N+](=O)[O-])cc1	2	.	123	1.9	1	49
O=C1C(=Cc2ccco2)C(=O)c2ccccc21	16	-0.21	101	1.1	0.8	17
CCN(CC)c1ccc2cc(C(N)=O)c(=O)oc2c1	19	1	133*	1.8	0.8	12
O=c1c(-c2cnn(-c3ccccc3)c2)coc2cc(O)ccc12	35	.	132*	3.7*	0.7	140*
Cc1cccc(-c2nc3cc(NC(=O)C4CCCO4)ccc3o2)c1 (configuration not stated)	83*	-0.34	130*	4.7*	0.2	138*
COc1cc(C(=O)O)cc(Br)c1OC1CCCC1	-9	1.4	94	1.9	1.1	3
O=C(c1cc(-c2cccc(O)c2)on1)N1CCOCC1	43	0.49	112	3.1	0.6	93
O=C(Nc1ccc2c(c1)OCCO2)c1cccnc1	17	0.36	129*	1.5	0.8	27
S=C(Nc1ccccc1Cl)N1CCC(c2ccccc2)C1 (configuration not stated)	21	.	148*	3.4*	0.8	130
CC(=O)N1CCC(=NNc2nc3ccccc3s2)CC1	13	.	136*	2.1	0.9	108
CC(=O)CSc1ccc(-c2nc3cc(C)c(C)cc3[nH]2)cn1	85*	.	20	0.57	0.1	31
SMILES	FLuc inh counter	SDO1 yeast rescue	STAT1 act	NF-kB expr up	FLuc act counter	APP 5'UTR act
CC(C)Sc1nc(N)nc(-c2cccs2)c1C#N	5	-1.6	134*	2.8	0.9	.
CCC(C)(C(=O)NC1CCCCC1)N(Cc1ccco1)C(=O)Cc1cccs1 (configuration not stated)	-3	-1.2	98	1.2	1	15
CC(OC(=O)c1ccc([N+](=O)[O-])s1)C(=O)Nc1ncc(Cl)cc1Cl (configuration not stated)	-6	-1.9	99	1	1.1	7
CC(=O)c1cccc(NC(=O)c2noc3c2CCc2ccccc2-3)c1	32	.	123	1.6	0.7	169*
OCc1cn(-c2ccccc2)nc1-c1ccc2c(c1)OCCO2	2	0.57	144*	2.4	1	62
CC1=C(C(=O)NC(C)CCc2ccccc2)C2(CCC(C)CC2)OC1=O (configuration not stated)	-6	.	99	0.93	1.1	3
COC(=O)c1c(C(=O)OC)c(C)n(Cc2ccco2)c1C	-6	-0.7	102	1	1.1	2
O=C(N/N=C/c1cccs1)C(=O)Nc1cccc(Cl)c1	-2	.	110	1.2	1	-6
O=C(/C=C/Nc1ccc(Br)cc1F)c1ccco1	97*	.	25	4.7*	0	135
O=C(Nc1ccccc1O)c1ccc(Cl)cc1	20	0.45	92	5.7*	0.8	43
Cc1cc(/C=N/NC(=O)c2cccc(F)c2)c(C)n1-c1ccccc1	79*	.	109	0.74	0.2	79
Nc1cc(-c2nc3ncccc3o2)ccc1Cl	32	2	130*	2.5	0.7	83
COc1cccc(-n2c(C)n[nH]c2=O)c1	-5	0.66	97	0.92	1	8
Cc1ccc(Nc2cc(C)nc(NCc3ccccc3)n2)cc1	2	-0.8	85	0.76	1	.
Cc1nnc(Oc2ccccc2)c2ccccc12	4	-0.63	111	1.8	1	26
CCN(CC)c1ccc(/C=N/N(c2ccccc2)c2ccccc2)c(O)c1	-2	1.2	95	1.6	1	4
CC(NC(=S)Nc1ccc([N+](=O)[O-])cc1)c1ccncc1 (configuration not stated)	-5	.	93	1.1	1	-5
CC1(C)NC(C)(C)/C(=C\c2cccs2)C(=O)C1=O	-6	.	85	1.1	1.1	-14
CCOc1ccc(N2C(=O)CC(Sc3nc(C)cc(C)n3)C2=O)cc1 (configuration not stated)	-4	1.1	100	1	1	1
Oc1c(C(Nc2ccccn2)c2ccccn2)ccc2cccnc12 (configuration not stated)	-2	-0.02	94	7*	1	-26
O=c1sc2ccccc2n1CCCOc1ccccc1	14	-0.33	131*	2.8	0.9	71
Cc1ncoc1C(=O)Nc1ncc([N+](=O)[O-])s1	19	.	142*	2.4	0.8	78
Cc1c(=O)n(OCc2ccccc2F)c2ccccc2[n+]1[O-]	-3	1.6	97	5.2*	1	-18
COc1cc(/C=C/c2ccc3cccc([N+](=O)[O-])c3n2)ccc1OCC(=O)O	58*	.	102	0.96	0.4	19
COc1cc(/C=C2\CC/C(=C\c3cc(OC)c(OC)c(OC)c3)C2=O)cc(OC)c1OC	-6	0.03	100	0.81	1.1	43
CCc1ccc2nc3nc(C)cc(C)c3c(N)c2c1	-7	0.71	136*	1.7	1.1	18
O=C(Nc1ccc(Cl)cc1)c1ccncc1	-5	-0.08	99	1.3	1	10

From PubChem
